Test results reported in ChEMBL document CHEMBL1772938, “Optimization of 3-(phenylthio)quinolinium compounds against opportunistic fungal pathogens” (Eur J Med Chem, 2011).

Experiments:
Cryptococcus neoformans [1] = assay: Antimicrobial activity against Cryptococcus neoformans ATCC 90113 by CLSI method; assay type: functional
How it was run: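 C. neoformans in Sabouraud dextrose broth, inoculum per the 0.5 McFarland standard. Saline serial dilutions of DMSO samples were tested in duplicate, with a final top concentration of 20 μg/mL. OD 630 nm was read before and after incubation. IC50 was derived from % growth versus concentration. MIC was judged visually as the lowest concentration with no detectable growth. Amphotericin B served as the drug control.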

Candida albicans [2] = assay: Antimicrobial activity against Candida albicans ATCC 90028 by CLSI method; assay type: functional
How it was run: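 C. albicans inoculum was made to the 0.5 McFarland standard in Sabouraud dextrose broth or RPMI 1640. Samples came from DMSO stocks serially diluted in saline, in duplicate, starting at a final 20 μg/mL. Plates were read at OD 630 nm before and after incubation. IC50 came from the % growth versus concentration plot; MIC was the lowest concentration with no visible growth. Included: growth, solvent and blank controls, plus amphotericin B.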

Aspergillus fumigatus [3] = assay: Antimicrobial activity against Aspergillus fumigatus ATCC 90906 by CLSI method; assay type: functional
How it was run: (§1)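 Modified CLSI broth microdilution. DMSO stocks were serially diluted in saline and run in duplicate. Inoculum was set by the 0.5 McFarland standard in YM broth for MIC, or in RPMI-1640 + 5% Alamar Blue for IC50. The top final concentration was 20 μg/mL. Fluorescence (544ex/590em) was read before and after incubation. IC50 was taken from % growth versus concentration; MIC was read visually as no blue-to-pink change.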

Cryptococcus neoformans [4] = assay: Antimicrobial activity against Cryptococcus neoformans ATCC 90113 by alamar blue assay; assay type: functional, organism-based
Candida albicans [5] = assay: Antimicrobial activity against Candida albicans ATCC 90028 by alamar blue assay; assay type: functional, organism-based
Aspergillus fumigatus [6] = assay: Antimicrobial activity against Aspergillus fumigatus ATCC 90906 by alamar blue assay; assay type: functional, organism-based; how it was run: as §1
Vero = assay: Cytotoxicity against african green monkey Vero cells at 10 ug/ml after 48 hrs by neutral red assay; assay type: cell-based; conditions: chlorocebus sabaeus
How it was run: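 VERO kidney cells were seeded at 25,000 cells/well and incubated 24 h. Samples were added up to 10 μg/mL and incubated a further 48 h. Viable cells were counted by neutral red uptake. IC50 came from growth-inhibition dose curves. Doxorubicin was the positive control and DMSO the vehicle control.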

Nakaseomyces glabratus [7] = assay: Antimicrobial activity against Candida glabrata ATCC 90030 by CLSI method; assay type: functional
How it was run: (§2)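 Modified CLSI microdilution. DMSO samples were serially diluted in saline and tested in duplicate against inoculum adjusted by the 0.5 McFarland standard. The final test range started at 20 μg/mL. Plates were read before and after incubation. IC50 came from % growth versus concentration; MIC was the lowest concentration without visible growth. Growth, solvent, blank and amphotericin B controls were on each plate.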

Pichia kudriavzevii [8] = assay: Antimicrobial activity against Candida krusei ATCC 6258 by CLSI method; assay type: functional; how it was run: as §2
Nakaseomyces glabratus [9] = assay: Antimicrobial activity against Candida glabrata ATCC 90030 by alamar blue assay; assay type: functional, organism-based
Pichia kudriavzevii [10] = assay: Antimicrobial activity against Candida krusei ATCC 6258 by alamar blue assay; assay type: functional, organism-based
[11] = Selectivity index, ratio of TC50 for african green monkey Vero cells to IC50 for Cryptococcus neoformans ATCC 90113; assay type: toxicity, cell-based; conditions: read-out: Selectivity Index

Row | Structure (SMILES) | MIC (Cryptococcus neoformans [1]) [µg/mL] | MIC (Candida albicans [2]) [µg/mL] | MIC (Aspergillus fumigatus [3]) [µg/mL] | MIC (Nakaseomyces glabratus [7]) [µg/mL] | MIC (Pichia kudriavzevii [8]) [µg/mL] | MFC (Cryptococcus neoformans [1]) [µg/mL] | MFC (Candida albicans [2]) [µg/mL] | MFC (Aspergillus fumigatus [3]) [µg/mL] | IC50 (Cryptococcus neoformans [4]) [µg/mL] | IC50 (Candida albicans [5]) [µg/mL] | IC50 (Aspergillus fumigatus [6]) [µg/mL] | Activity (Vero) | MFC (Nakaseomyces glabratus [7]) [µg/mL] | MFC (Pichia kudriavzevii [8]) [µg/mL] | IC50 (Nakaseomyces glabratus [9]) [µg/mL] | IC50 (Pichia kudriavzevii [10]) [µg/mL] | selectivity ratio [11]
1 | Fc1cccc(Sc2cc3ccccc3[n+](CCCCCc3ccccc3)c2)c1.[I-] | 10 | > 20 | 20 |  |  | > 20 | > 20 | > 20 | 7 | > 20 | 5 | Non-toxic |  |  |  |  | 
2 | Fc1ccc(Sc2cc3ccccc3[n+](CCCCCc3ccccc3)c2)cc1.[I-] | 20 | > 20 | 20 |  |  | > 20 | > 20 | > 20 | 15 | > 20 | 9 | Non-toxic |  |  |  |  | 
3 | Brc1ccc(Sc2cc3ccccc3[n+](CCCCCc3ccccc3)c2)cc1.[I-] | 10 | 20 | 10 |  |  | 10 | > 20 | > 20 | 2 | 8.5 | 3.5 | Non-toxic |  |  |  |  | 
4 | FC(F)(F)c1ccccc1Sc1cc2ccccc2[n+](CCCCCc2ccccc2)c1.[I-] | 5 | > 20 | > 20 |  |  | 10 | > 20 | > 20 | 2.2 | 12 | 6.9 | Non-toxic |  |  |  |  | 
5 | FC(F)(F)c1cccc(Sc2cc3ccccc3[n+](CCCCCc3ccccc3)c2)c1.[I-] | 5 | > 20 | > 20 |  |  | 10 | > 20 | > 20 | 2.1 | 14 | 17 | Non-toxic |  |  |  |  | 
6 | Cc1ccccc1Sc1cc2ccccc2[n+](CCCCCc2ccccc2)c1.[I-] | 5 | > 20 | > 20 |  |  | 20 | > 20 | > 20 | 4 | > 20 | > 20 | Non-toxic |  |  |  |  | 

These reach a lower MIC (Cryptococcus neoformans [1]). Values come first.

Row | MIC (Cryptococcus neoformans [1]) [µg/mL] | MIC (Candida albicans [2]) [µg/mL] | MIC (Aspergillus fumigatus [3]) [µg/mL] | MIC (Nakaseomyces glabratus [7]) [µg/mL] | MIC (Pichia kudriavzevii [8]) [µg/mL] | Structure (SMILES) | MFC (Cryptococcus neoformans [1]) [µg/mL] | MFC (Candida albicans [2]) [µg/mL] | MFC (Aspergillus fumigatus [3]) [µg/mL] | IC50 (Cryptococcus neoformans [4]) [µg/mL] | IC50 (Candida albicans [5]) [µg/mL] | IC50 (Aspergillus fumigatus [6]) [µg/mL] | Activity (Vero) | MFC (Nakaseomyces glabratus [7]) [µg/mL] | MFC (Pichia kudriavzevii [8]) [µg/mL] | IC50 (Nakaseomyces glabratus [9]) [µg/mL] | IC50 (Pichia kudriavzevii [10]) [µg/mL] | selectivity ratio [11]
7 | 1.3 | 20 | 20 | 20 | 5 | N#Cc1cccc(Sc2cc3ccccc3[n+](CCCCCC3CCCCC3)c2)c1.[I-] | 5 | 20 | > 20 | 0.7 | 6.7 | 19 | Non-toxic | 20 | 10 | 13 | 1.4 | > 14
8 | 1.3 | 10 | 20 | 10 | 5 | N#Cc1ccc(Sc2cc3ccccc3[n+](CCCCCC3CCCCC3)c2)cc1.[I-] | 5 | 20 | > 20 | 0.5 | 6.2 | 19 | Non-toxic | 20 | 10 | 6.3 | 2.3 | > 20
9 | 2.5 | 10 | 20 | > 20 | 10 | Oc1cccc(Sc2cc3ccccc3[n+](CCCCCC3CCCCC3)c2)c1.[I-] | 5 | 20 | > 20 | 1.3 | 3.5 | 10 | Non-toxic | > 20 | 20 | > 20 | 5.1 | > 7.7
10 | 1.3 | 10 | 20 | > 20 | 5 | Oc1ccc(Sc2cc3ccccc3[n+](CCCCCC3CCCCC3)c2)cc1.[I-] | 2.5 | 20 | > 20 | 0.7 | 3.9 | 7.9 | Non-toxic | > 20 | 5 | > 20 | 1.5 | > 14
11 | 0.6 | 2.5 | 5 | 5 | 1.3 | FC(F)(F)c1ccccc1Sc1cc2ccccc2[n+](CCCCCC2CCCCC2)c1.[I-] | 1.3 | 2.5 | 5 | 0.3 | 1.1 | 1.8 | Non-toxic | 10 | 1.3 | 3 | 1.1 | > 33
12 | 0.6 | 2.5 | 2.5 | 10 | 2.5 | FC(F)(F)c1cccc(Sc2cc3ccccc3[n+](CCCCCC3CCCCC3)c2)c1.[I-] | 0.6 | 5 | > 20 | 0.4 | 1.3 | 2.2 | Non-toxic | 10 | 2.5 | 4.6 | 1.2 | > 25
13 | 0.6 | 2.5 | 2.5 | 10 | 2.5 | FC(F)(F)c1ccc(Sc2cc3ccccc3[n+](CCCCCC3CCCCC3)c2)cc1.[I-] | 0.6 | 2.5 | > 20 | 0.3 | 0.8 | 1.7 | Non-toxic | 10 | 5 | 4.7 | 1.3 | > 33
